Test results: BindingDB's records for doi:10.1021/jm00189a004 (1979)

Target: Indolethylamine N-methyltransferase (Oryctolagus cuniculus, UniProt O97972)
Assay: Inhibition of New Zealand white rabbit lung INMT using N-methyltryptamine as substrate after 60 to 90 mins by liquid scintillation counting in presence of S-methyl-[14C]adenosylmethionine
How it was run: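 Enzyme from male rabbit lung: homogenate in 0.15 M KCl with 10^-4 M DTT and EDTA, 50 000 g supernatant, 40-60% ammonium sulfate fraction dialysed (some runs further Sephadex G-150 purified). Incubation in potassium phosphate pH 7.9 with N-methyltryptamine and S-[methyl-14C]adenosylmethionine, test compound in water or 5% DMSO, 37 °C. Stopped with borate pH 10; 14C-DMT extracted into isoamyl alcohol.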

Indolethylamine N-methyltransferase, sequence (O97972 whole entry): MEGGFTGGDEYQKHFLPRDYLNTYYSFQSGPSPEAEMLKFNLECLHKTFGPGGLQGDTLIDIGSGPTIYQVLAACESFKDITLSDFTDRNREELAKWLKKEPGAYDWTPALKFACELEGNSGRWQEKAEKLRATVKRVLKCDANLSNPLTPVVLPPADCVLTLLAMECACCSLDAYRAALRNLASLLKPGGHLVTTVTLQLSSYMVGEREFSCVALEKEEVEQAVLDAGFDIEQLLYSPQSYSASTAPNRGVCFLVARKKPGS

C1CN=C2CCCN2C1
IC50: 38.7 µM
